# From PubChem BioAssay
# In the library only some 1.8% were active in any assay of this set; here they are far more common.
# NOD2-RIPK2 inh: inhibitors of human NOD2-RIPK2 interaction | inhibition, % at 4.98 µM | 360,000 tested, 0.38% active | O43353 | CHO BLA complementation NOD2-RIPK2, CCF4 ratio; in the data active = inhibition above about 21%;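 also: 0% = vehicle only and 100% = reference blocker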
# TLR9-MyD88 block: blocks human TLR9 binding to MyD88. CHO BLA complementation TLR9-MyD88, CCF4 FRET ratio. inhibition, % at 4.98 µM. 340,000 tested, 0.21% active;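 active = inhibition above the mean over all tested compounds plus 3 SD, cut at about 21% in these data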;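 also: 0% = DMSO only wells and 100% = clavulanate BLA inhibitor control wells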
# TLR4 MyD88 comp: inhibitors of human TLR4-MyD88 binding; HeLa CL3-4 TLR4/MyD88 BLA complementation, FRET ratio; inhibition, % at 8.4 µM; 200,000 tested, 0.18% active; AID 861; in the data active = inhibition above about 25%;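 also: 0% = vehicle and 100% = reference inhibitor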
# MC4R antag cAMP: antagonists of human melanocortin 4 receptor (MC4R); 360,000 tested, 0.48% active; inhibition, % at 6.5 µM; AID 540295; MC4R-expressing cells, MTII-stimulated cAMP, LANCE TR-FRET; P32245;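 active = inhibition above its plate's cutoff, the mean of tested wells on that plate plus 3 SD, cut at about 29% in these data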;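 also: 0% = Melanotan II alone and 100% = Melanotan II plus saturating MCL0020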
#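 Assay system: U2OS-MC4R stable cell line; Also added: Melanotan II; Technique: Eu-cAMP/anti-cAMP TR-FRET, emission 671 nm; Times: 30-min compound, 1-h challenge, 1-h detection, room temperature.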
# MC4R ag barr: agonists of human melanocortin 4 receptor (MC4R) beta-arrestin. P32245. U2OS MC4R beta-arrestin complementation, luminescence; percent of melanotan II response, DMSO zero. activation, % at 8.9 µM. 360,000 tested, 0.98% active. AID 540308;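 active = activation above a per-plate cutoff, the mean activation of sample wells on that plate plus 3 SD, cut at about 8% in these data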
# MC4R barr ag: human MC4R beta-arrestin agonism confirmation | shares compounds with MC4R ag barr | U2OS MC4R beta-arrestin recruitment, luminescence; scaled DMSO 0%, Melanotan II 100% | activation, % at 8.9 µM | 2,400 tested, 31% active;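 active = mean activation across replicates above the hit cutoff set in the earlier primary screen, cut at about 8% in these data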
# MOR DOR agonist: activates mu-delta opioid heterodimer, MC4R agonist counter-screen; activation, % at 9.2 µM; 2,400 tested, 5.8% active; AID 602194; U2OS PathHunter beta-arrestin, beta-gal luminescence; percent of deltorphin B response, DMSO zero; shares compounds with MC4R ag barr;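 active = mean activation across replicates exceeds the hit threshold derived in the earlier primary screen, cut at about 18% in these data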;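 also: 100% = deltorphin B at 0.9 µM final and 0% = DMSO alone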
# Active calls of the source: *; · = no result given; ! = not active in a repeat.
SMILES,NOD2-RIPK2 inh,TLR9-MyD88 block,TLR4 MyD88 comp,MC4R antag cAMP,MC4R ag barr,MC4R barr ag,MOR DOR agonist
O=[N+]([O-])c1ccc(-c2ccc(/C=N/c3c(-c4ccco4)nc4ccccn34)o2)cc1,2.7,2.4,6.3,3.9,12.6*,9.2*,9.2
CCc1c(C(=O)Nc2cc(C)ccc2OC)[nH]c(C)c1C(C)=O,3.4,-16.8,-3.0,2.7,11.4*,10.5*,5.5
Cc1cc(C)cc(N(C(=O)C(F)(F)F)C(C(=O)NC2CCCCC2)c2cccs2)c1 (centres undefined),-18.9,-5.9,-3.3,-3.3,0.7,·,·
Cc1ccc2nc(-c3cccc(NS(C)(=O)=O)c3)cc(-c3ccccc3)c2c1,6.3,2.3,6.6,0.0,11.0*,7.5,3.1
COC(=O)c1ccc(N2NC(=O)/C(=C/c3cc(OC)c(O)c(OC)c3)C2=O)cc1,-0.1,4.6,·,3.9,-1.1,·,·
CN(C)CCCN(C(=O)c1ccc(S(=O)(=O)N(C)C2CCCCC2)cc1)c1nc2ccc(F)cc2s1,6.3,-1.0,·,4.3,1.0,·,·
O=C(NCC(c1ccco1)N1CCc2ccccc21)C(=O)Nc1ccccc1F (centres undefined),5.0,-5.5,·,1.5,-2.0,·,·
COc1ccc(C(=O)OCc2cc3cccc(C)c3[nH]c2=O)cc1,-0.6,-3.4,4.4,5.1,15.2*,2.1,14.3
NC(=O)c1ccc(NC(=O)COC(=O)/C=C/c2ccc3c(c2)OCO3)cc1,-12.6,-4.4,·,13.0,1.5,·,·
CCc1c(C2(O)CCCCC2)[nH]c2ccc(C#N)cc12,2.5,3.7,·,8.4,10.8*,3.1,8.1
COc1ccccc1S(=O)(=O)CC(O)COc1ccc(C#N)cc1 (centres undefined),1.9,-6.5,2.2,10.5,-1.4,·,·
COc1ccc(C(=O)NCC(=O)N/N=C/C=C/c2ccccc2)cc1OC,-7.4,3.0,-8.4,-6.5,-1.4,·,·
CC(C)(C)c1ccc(C(=O)O/N=C(\N)c2ccccc2)cc1,4.6,-6.1,·,7.4,15.9*,8.4*,11.9
CCCCOC(=O)Cn1c(=O)n(CC(=O)OCCCC)c2ccccc21,-0.2,0.6,-4.8,3.3,-0.4,·,·
CCCCCCCCN1C(=O)[C@H](CC(=O)NCC2CCCCC2)C[C@@]2(C(=O)OC)CCCCC=C12,-8.4,·,·,·,·,·,·
Cc1sc(NC(=O)Cn2c(=O)oc3ccccc32)nc1-c1ccc(Cl)cc1,0.1,2.7,-21.4,0.3,12.9*,2.9,6.8
CON(C)S(=O)(=O)c1cccc(C(=O)Nc2cccc(S(=O)(=O)NC3=NCCCCC3)c2)c1,4.2,9.2,·,2.9,-2.1,·,·
CCn1c2ccccc2c2cc(NC(=O)COC(=O)c3ccccc3F)ccc21,-8.4,-1.3,-9.3,11.7,9.8*,3.2,3.9
O=C(Cc1cccc2ccccc12)N/N=C/c1ccncc1,-3.2,-3.4,13.0,8.3,-1.8,·,·
CCOC(=O)CSc1c(-c2ccc(Cl)cc2)[nH]c2ccccc12,-8.8,0.0,-23.2,12.5,10.6*,4.1,13.7
Cc1ccc(C(C)C)c(OCc2nnc(SCC(=O)Nc3ncc(C)s3)n2C)c1,-3.0,-20.2,9.6,-1.9,12.6*,5.5,6.8
COc1ccc(C(=O)NC2CCSc3ccccc32)cc1S(=O)(=O)N1CCOCC1 (centres undefined),-0.7,1.3,·,3.4,-2.7,·,·
CN(C)CC(=O)N[C@@H]1CC[C@@H](CCNS(=O)(=O)c2ccccc2)O[C@@H]1CO,-2.9,·,·,·,·,·,·
Cn1c2ccccc2c2cnn(CC(=O)Nc3ccc(F)cc3F)c(=O)c21,-3.4,-0.5,·,-3.4,15.7*,1.4,3.2
COc1ccc2cc(CNCCOCCOCCNCc3ccc4cc(OC)ccc4c3)ccc2c1,18.0,-6.0,·,4.9,17.5*,57.9*,20.1*
COc1cc(SC)ccc1C(=O)Nc1cccc(C2OCCCO2)c1,-7.9,-5.7,·,-0.9,-0.1,·,·
